hIAP inh: human IAP inhibition; purified IAP, CDP-Star luminescence, 30 min; AID 2544; actives 0.12% (n = 330,000); inhibition, % at 10 µM; P09923;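 active = inhibition reaching a set limit with compound at 10 µM in the primary screen, cut at about 35% in these data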;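 also: plate controls were DMSO wells with enzyme for no effect and no-enzyme buffer wells for full effect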
Target sequence (P09923 whole entry, looked up): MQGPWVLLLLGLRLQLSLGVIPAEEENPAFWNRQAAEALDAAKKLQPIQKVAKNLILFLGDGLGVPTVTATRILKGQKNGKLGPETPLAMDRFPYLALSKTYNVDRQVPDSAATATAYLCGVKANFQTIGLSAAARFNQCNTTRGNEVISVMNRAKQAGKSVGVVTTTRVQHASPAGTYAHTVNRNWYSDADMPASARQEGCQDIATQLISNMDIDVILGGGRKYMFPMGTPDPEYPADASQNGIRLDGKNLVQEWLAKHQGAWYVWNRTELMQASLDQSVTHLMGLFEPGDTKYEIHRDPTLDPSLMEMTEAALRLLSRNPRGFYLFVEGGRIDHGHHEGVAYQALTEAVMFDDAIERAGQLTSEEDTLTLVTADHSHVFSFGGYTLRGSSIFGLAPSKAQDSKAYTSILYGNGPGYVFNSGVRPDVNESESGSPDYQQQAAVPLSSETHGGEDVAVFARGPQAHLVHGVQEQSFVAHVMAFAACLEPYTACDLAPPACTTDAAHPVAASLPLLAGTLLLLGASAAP
mIAP block: blocks mouse intestinal alkaline phosphatase; inhibition, % at 10 µM; purified mouse IAP, CDP-Star luminescence, 30 min; actives 0.2% (n = 330,000); AID 2806;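 active = inhibition of at least 40% at 10 µM in the primary screen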;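 also: plate controls were DMSO with enzyme for no effect and no enzyme wells for full effect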
bIAP act: intestinal alkaline phosphatase (bovine) activation. purified bovine IAP, CDP-star luminescence, 30 min; stronger effect = higher value; fold of DMSO-control signal, blank-subtracted. activation factor at 20 µM. actives 0.17% (n = 200,000);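 active = activation factor of 2 or more at 20 µM, a signal rise over negative controls twice the positive control's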
hIAP act: increases human intestinal alkaline phosphatase activity. P09923. purified human IAP, CDP-Star luminescence, 30 min; stronger effect = higher value; 1 = vehicle-only enzyme, 0 = enzyme-free background. activation factor at 10 µM. actives 0.16% (n = 330,000). AID 2524;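 active = activation factor of the enzyme at least 2-fold when tested at 20 µM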
mIAP act: increases mouse intestinal alkaline phosphatase activity; muIAP, CDP-Star luminescence, 30 min; stronger effect = higher value; 1 = vehicle-only enzyme signal, 0 = enzyme-free wells; activation factor at 10 µM; actives 0.24% (n = 330,000); AID 2805;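 active = activation factor of at least 2 at 20 µM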
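also added = chemiluminescent substrate CDP-Star | test system = mouse IAP enzyme | signal = chemiluminescence readout | compound = DMSO-dissolved test compounds | incubation = 30 min at room temperature | benchmarks = DMSO wells, no-enzyme wells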
bIAP inhibitor: blocks bovine intestinal alkaline phosphatase activity. purified bovine IAP, CDP-star luminescence, 30 min. inhibition, % at 20 µM. 190,000 tested, under 10 active. AID 1019;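 active = over 50% inhibition of intestinal alkaline phosphatase at 20 µM in the single-dose screen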
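System: Purified bovine intestinal alkaline phosphatase (IAP) enzyme | Input: IAP diluted 1/65,000,000 in the well | Also added: CDP-star chemiluminescent phosphatase substrate, 30 µM final | Dosing: 20 µM single dose | Times: Enzyme reaction for 30 min at room temperature | Detection: Luminescence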
mIAP inh confirm: mouse IAP inhibition confirmation. shares compounds with mIAP block. purified mouse IAP, CDP-Star luminescence, 30 min. inhibition, % at 10 µM. actives 4.7% (n = 11,000);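 active = inhibition of at least 40% at 10 µM in either of the two replicates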;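 also: plate controls were DMSO wells with enzyme for no effect and buffer wells lacking enzyme for full effect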
* = called active by the depositor; i = inactive; . = no result shown. Shown are actives, neighbours in structure and some others; about 0.72% of the full set was active somewhere.

SMILES	hIAP inh	mIAP block	bIAP act	hIAP act	mIAP act	bIAP inhibitor	mIAP inh confirm
Cn1cccc1/C=C1\SC(=S)N(Nc2ccccc2)C1=O	-20	40*	.	1.2	0.6	.	50*
O=C(/C=C/c1ccccc1)OCc1cnc(Cl)s1	13	-8	0.8	0.87	1.1	20	.
CCn1c(CNc2nc3ccccc3n2C(C)C)nc2ccccc21	-21	-100	3.1*	1.2	2*	-210	-97
Cc1nc(S/C(=C/c2ccc(-c3ccc(C(=O)O)cc3)o2)C(=O)O)n[nH]1	-41	45*	.	1.4	0.55	.	45*
COc1ccc(O)c(N)c1	26	41*	1.1	0.73	0.59	-11	48*
Cc1nc2ccccn2c1C(=O)NNC(=S)Nc1ccc(Cl)cc1	7	13	1	0.93	0.87	4	.
CCOC(=O)C1CCN(C(=O)c2ccc(OCC(=O)Nc3cccc(C(F)(F)F)c3)c(OC)c2)CC1	-8	-15	.	1.1	1.2	.	.
CCN(CC)CCNc1ncnc2c1[nH]c1ccc(OC)cc12	-12	-11	.	1.1	1.1	.	.
Cc1ccc(C(=O)Sc2cccccc2=O)cc1	7	8	.	0.93	0.92	.	.
O=C(COC(=O)c1ccccn1)c1ccc([N+](=O)[O-])cc1	5	1	.	0.95	0.99	.	.
CCCSc1nnc(NC(=O)CSc2sc3c(O)cc(=O)[nH]c3c2C#N)s1	4	33	.	0.96	0.67	.	.
N#Cc1c(SCC(=O)Nc2nccs2)sc2c(O)cc(=O)[nH]c12	5	48*	.	0.95	0.53	.	63*
CC(C)(C)c1ccc(O)c(N=Cc2cc3c(cc2[N+](=O)[O-])OCO3)c1	7	42*	.	0.93	0.58	.	49*
COc1ccccc1NC(=O)CN1CCN(CC(=O)Nc2ccc(F)cc2F)CC1	-7	5	.	1.1	0.95	.	.
O=c1oc2ccccc2c(Nc2cccc(O)c2)c1[N+](=O)[O-]	15	48*	0.7	0.85	0.52	27	50*
CC(=O)C1=C(C)NC(SCC(=O)c2cc(Cl)ccc2Cl)=C(C#N)C1c1ccco1 (stereo not drawn)	-18	11	0.8	1.2	0.89	16	.
COCCN=c1scc(-c2ccco2)n1/N=C/c1ccc(O)c(O)c1O	-21	54*	1	1.2	0.46	4	53*
COc1ccc(S(=O)(=O)/N=C2/NC(=O)/C(=C\c3ccco3)S2)cc1	2	58*	1.4	0.98	0.42	-41	64*
COC(=O)C/C=N/N=C1/NC(=O)/C(=C/C(=O)O)S1	18	54*	.	0.82	0.47	.	42*
COc1ccc(S(=O)(=O)N(C)C[C@H]2Oc3ccc(NC(=O)NC4CCCCC4)cc3C(=O)N([C@H](C)CO)C[C@@H]2C)cc1	6	-373	.	0.94	4.7*	.	-174
CCOC(=O)c1ccc(NC(=O)Nc2ccc3c(c2)OCCO3)cc1	-12	-192	1.1	1.1	2.9*	-6	-106
COc1cccc(/C=N/NC(=O)CNC(=O)COc2ccccc2)c1O	-52	-2	.	1.5	1	.	.
COCCCN1CC(=O)N2C(c3cccc(OC)c3OC)c3[nH]c4ccccc4c3C[C@H]2C1=O (stereo partly drawn)	11	-4	.	0.89	1	.	.
Cc1ccc(NC(=O)CN2C(=O)NC3(CCc4ccccc43)C2=O)cc1S(=O)(=O)N1CCCCC1 (stereo not drawn)	-11	-4	.	1.1	1	.	.
CCc1ccc(NC(=O)CN(C)S(=O)(=O)c2ccc3[nH]c(=O)oc3c2)cc1	17	50*	.	0.83	0.5	.	61*
